The source of these data is ChEMBL document CHEMBL3734689, “Enzyme kinetics and inhibition of histone acetyltransferase KAT8” (Eur J Med Chem, 2015).

Experiment [1] concerns the target Histone acetyltransferase p300 (Homo sapiens) (UniProt Q09472). Description: Inhibition of human recombinant Histone acetyltransferase p300 catalytic domain (1284-1672 residues) using [3H]Acetyl-CoA and histone H3 substrate at 50 uM after 1 hr by liquid scintillation counting. A digest of the protocol: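 p300 activity was measured by radiolabel transfer to the histone substrate. Compounds were tested at a single 50 µM concentration, and the value is the percent inhibition.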

Experiment [2] has as its target T1, Histone acetyltransferase KAT8 (Homo sapiens) (UniProt Q9H7Z6).
T1 sequence (whole entry): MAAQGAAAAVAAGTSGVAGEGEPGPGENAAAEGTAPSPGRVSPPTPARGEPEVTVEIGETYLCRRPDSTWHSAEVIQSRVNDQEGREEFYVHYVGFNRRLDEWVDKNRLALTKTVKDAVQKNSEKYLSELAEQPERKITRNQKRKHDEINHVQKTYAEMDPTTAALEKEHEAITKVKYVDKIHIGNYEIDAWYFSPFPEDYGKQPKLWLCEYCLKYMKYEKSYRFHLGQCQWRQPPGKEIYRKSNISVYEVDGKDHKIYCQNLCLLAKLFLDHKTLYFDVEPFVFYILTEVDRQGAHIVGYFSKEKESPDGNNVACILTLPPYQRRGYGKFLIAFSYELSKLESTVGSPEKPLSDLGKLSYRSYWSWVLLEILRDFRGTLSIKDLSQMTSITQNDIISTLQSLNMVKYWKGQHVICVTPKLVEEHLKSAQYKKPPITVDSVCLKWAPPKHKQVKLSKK
Description: Inhibition of recombinant N-terminal His6-tagged KAT8 (unknown origin) expressed in Escherichia Coli BL21 DE3 cells assessed as reduction of Co A level using histone H4 substrate at 400 uM after 15 mins by CPM fluorescence assay.

For experiment [3], the target named is T1, Histone acetyltransferase KAT8 (Homo sapiens). The experiment can be described thus: Inhibition of recombinant N-terminal His6-tagged KAT8 (unknown origin) expressed in Escherichia Coli BL21 DE3 cells assessed as reduction of Co A level using histone H4 substrate after 15 mins by CPM fluorescence assay.
The target in experiment [4] is Histone acetyltransferase p300 (Homo sapiens) (UniProt Q09472). Description: Inhibition of human recombinant Histone acetyltransferase p300 catalytic domain (1284-1672 residues) using [3H]Acetyl-CoA and histone H3 substrate at 200 uM after 1 hr by liquid scintillation counting.

The source made the active and inactive calls. No cut-off for these calls is given here. Some results are limits rather than exact numbers.

Sequence of Histone acetyltransferase p300 (Homo sapiens) (Q09472 whole entry, the tested form may be a part): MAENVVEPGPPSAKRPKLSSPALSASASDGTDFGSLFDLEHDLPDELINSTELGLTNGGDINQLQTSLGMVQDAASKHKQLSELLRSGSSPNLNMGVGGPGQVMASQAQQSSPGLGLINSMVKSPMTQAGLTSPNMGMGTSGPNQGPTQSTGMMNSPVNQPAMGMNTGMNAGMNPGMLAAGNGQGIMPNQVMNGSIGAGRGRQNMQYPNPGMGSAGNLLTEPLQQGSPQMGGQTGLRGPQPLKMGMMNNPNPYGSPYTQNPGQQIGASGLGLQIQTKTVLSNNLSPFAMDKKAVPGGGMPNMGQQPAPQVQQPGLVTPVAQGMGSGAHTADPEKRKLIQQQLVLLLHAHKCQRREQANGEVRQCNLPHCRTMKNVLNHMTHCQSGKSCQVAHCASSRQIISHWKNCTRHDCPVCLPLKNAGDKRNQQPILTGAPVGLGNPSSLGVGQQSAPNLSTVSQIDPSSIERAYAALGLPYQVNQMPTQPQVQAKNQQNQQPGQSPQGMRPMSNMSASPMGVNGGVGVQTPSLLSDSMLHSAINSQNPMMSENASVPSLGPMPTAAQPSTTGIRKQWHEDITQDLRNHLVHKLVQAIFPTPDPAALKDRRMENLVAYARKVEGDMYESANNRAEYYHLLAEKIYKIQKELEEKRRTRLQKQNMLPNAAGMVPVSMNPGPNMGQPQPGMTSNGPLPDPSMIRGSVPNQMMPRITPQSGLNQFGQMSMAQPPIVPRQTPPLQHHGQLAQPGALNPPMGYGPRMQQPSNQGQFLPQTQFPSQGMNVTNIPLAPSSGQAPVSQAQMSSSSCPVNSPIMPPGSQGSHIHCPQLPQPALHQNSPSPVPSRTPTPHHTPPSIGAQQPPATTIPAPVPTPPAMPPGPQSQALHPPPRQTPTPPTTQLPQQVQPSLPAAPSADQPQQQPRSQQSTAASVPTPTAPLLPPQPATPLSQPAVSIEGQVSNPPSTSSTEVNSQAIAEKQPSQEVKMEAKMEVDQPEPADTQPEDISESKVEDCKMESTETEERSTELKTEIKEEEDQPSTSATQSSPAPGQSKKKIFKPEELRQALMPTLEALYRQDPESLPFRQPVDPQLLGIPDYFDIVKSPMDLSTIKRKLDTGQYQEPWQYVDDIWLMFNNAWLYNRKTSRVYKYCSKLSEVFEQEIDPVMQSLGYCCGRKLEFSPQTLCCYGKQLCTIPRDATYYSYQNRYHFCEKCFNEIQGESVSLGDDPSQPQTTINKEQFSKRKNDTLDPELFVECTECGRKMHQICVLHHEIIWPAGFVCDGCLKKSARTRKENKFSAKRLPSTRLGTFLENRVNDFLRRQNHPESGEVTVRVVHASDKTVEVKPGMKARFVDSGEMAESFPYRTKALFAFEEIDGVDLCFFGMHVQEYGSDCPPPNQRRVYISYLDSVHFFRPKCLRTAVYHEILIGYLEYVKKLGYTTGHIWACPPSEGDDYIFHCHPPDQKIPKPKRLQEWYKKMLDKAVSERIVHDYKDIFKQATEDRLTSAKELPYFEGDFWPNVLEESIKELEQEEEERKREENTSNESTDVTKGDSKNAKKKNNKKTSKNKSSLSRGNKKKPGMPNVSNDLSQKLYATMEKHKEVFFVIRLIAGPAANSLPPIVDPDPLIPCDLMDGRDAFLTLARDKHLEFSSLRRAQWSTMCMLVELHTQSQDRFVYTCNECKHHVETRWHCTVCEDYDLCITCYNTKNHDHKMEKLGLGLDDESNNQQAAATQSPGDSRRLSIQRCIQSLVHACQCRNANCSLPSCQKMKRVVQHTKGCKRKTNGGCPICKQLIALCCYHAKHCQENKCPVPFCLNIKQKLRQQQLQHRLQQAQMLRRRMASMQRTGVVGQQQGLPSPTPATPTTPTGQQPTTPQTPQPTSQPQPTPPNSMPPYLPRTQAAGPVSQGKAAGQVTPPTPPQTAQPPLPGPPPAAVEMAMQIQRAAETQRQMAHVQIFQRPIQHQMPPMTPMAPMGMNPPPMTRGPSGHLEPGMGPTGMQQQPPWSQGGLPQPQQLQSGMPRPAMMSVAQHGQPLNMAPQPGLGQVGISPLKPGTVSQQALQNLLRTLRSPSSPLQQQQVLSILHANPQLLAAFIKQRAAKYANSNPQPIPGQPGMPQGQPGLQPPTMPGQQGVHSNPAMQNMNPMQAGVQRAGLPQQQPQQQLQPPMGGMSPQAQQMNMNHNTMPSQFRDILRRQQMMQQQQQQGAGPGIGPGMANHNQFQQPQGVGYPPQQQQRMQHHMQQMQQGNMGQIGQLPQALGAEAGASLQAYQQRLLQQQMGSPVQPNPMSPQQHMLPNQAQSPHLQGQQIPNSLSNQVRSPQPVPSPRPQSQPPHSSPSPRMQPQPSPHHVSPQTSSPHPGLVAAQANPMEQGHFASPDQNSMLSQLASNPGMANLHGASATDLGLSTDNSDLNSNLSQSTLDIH

Broadly, the inhibition is how much of the control response was suppressed. As for `CCCCCCCCCCCCCCCc1cccc(O)c1C(=O)O`, in experiment [1], the inhibition was found to be 97%.
Take `O=C(O)c1c(O)cccc1CCCCCCCCCCCO`: the inhibition in experiment [2] was > 50%. For the same compound, in experiment [3], the logIC50 stood at 2.72. The inhibition entry in experiment [1] and in experiment [4] was “inactive” each time.
For the compound `CCCCCCCSCC(=O)c1ccccc1O`, the inhibition result in experiment [2], in experiment [1] and in experiment [4] was “inactive” throughout. Moreover, the logIC50 in experiment [3] was > 2.8.
Regarding `CCCCCCCCCCc1ccc(O)c(C(=O)O)c1`, the inhibition in experiment [2] was > 50%; in experiment [1], 95%. Further, the logIC50 in experiment [3] was found to be 2.28.
For `CCCCCCCCCCc1cccc(O)c1C(=O)O` the same measures were > 50%, 88% and 2.09.
On to `CCCCCc1ccc(O)c(C(=O)O)c1`, for which the inhibition entry in experiment [2], in experiment [1] and in experiment [4] was “inactive” each time. The logIC50 in experiment [3] is > 2.8.
As to `CC1=NN(c2ccc(C(=O)O)cc2)C(=O)/C1=C/c1ccc(-c2cc(C)c(C)cc2[N+](=O)[O-])o1`, in experiment [2], the inhibition result is “inactive”. The logIC50 in experiment [3] is > 2.8.
Turning to `CCCCCc1cccc(O)c1C(=O)O`, the inhibition result in experiment [2], in experiment [1] and in experiment [4] was “inactive” in each case. For the same compound, the logIC50 in experiment [3] was > 2.8.
As for `O=C(O)c1c(O)cccc1CCCCCO`, the inhibition result in experiment [2], in experiment [1] and in experiment [4] was “inactive” in each case. For the same compound, the logIC50 in experiment [3] was > 2.8.
As to `CCCCCCCCCCCCCCCc1ccc(O)c(C(=O)O)c1`, the inhibition in experiment [2] is > 50%; in experiment [1] it was 85%. The logIC50 in experiment [3] is 2.42.
